# Test results from ChEMBL document CHEMBL4689842, “EUbOPEN Chemogenomics Library wave 1” (2021).
# Tested on: Fibroblast
# Test: Multiplex assay against human fibroblast
# Assay type: toxicity, cell-based
# Outline: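 Per cents of healthy-nucleus cells form the tubulin, mitochondrial-mass and membrane-permeability phenotype values. Live cells were stained at seeding with Hoechst33342, BioTracker Green Microtubule Cytoskeleton Dye, MitoTracker Red and Annexin V Alexa Fluor 680. After compound addition they were imaged on a CQ1 microscope at 37°C and 5% CO2, and CellPathfinder machine-learning gating split them into Hoechst high-intensity objects or normal cells, normal cells into healthy, pyknosed or fragmented nuclei, and pyknosed cells into mitotic or apoptotic.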
# [1] = 12 h, 1 µM, compound concentration 1 uM, replicate 1
# [2] = 12 h, 1 µM, compound concentration 1 uM, replicate 2
# [3] = 12 h, 10 µM, compound concentration 10 uM, replicate 1
# [4] = 12 h, 10 µM, compound concentration 10 uM, replicate 2
# [5] = 24 h, 1 µM, compound concentration 1 uM, replicate 1
# [6] = 24 h, 1 µM, compound concentration 1 uM, replicate 2
# [7] = 24 h, 10 µM, compound concentration 10 uM, replicate 1
# [8] = 24 h, 10 µM, compound concentration 10 uM, replicate 2
# [9] = 48 h, 1 µM, compound concentration 1 uM, replicate 1
# [10] = 48 h, 1 µM, compound concentration 1 uM, replicate 2
# [11] = 48 h, 10 µM, compound concentration 10 uM, replicate 1
# [12] = 48 h, 10 µM, compound concentration 10 uM, replicate 2
structure (smiles),measurement,setting,value
CC(=O)c1cc(-c2cc(C(=O)NC3CC3)ccc2C)c2ncccn12,Population Apoptotic (%),[1],68%
same,Population Fragmented Nuclei (%),[1],28%
same,Population Healthy Nuclei (%),[1],35%
same,Population Hoechst High Intensity Objects (%),[1],16%
same,Population Membrane Permeable-Phenotype (%),[1],42%
same,Population Mitochondria Different-Phenotype (%),[1],3%
same,Population Mitotic Cells (%),[1],31%
same,Population Normal (%),[1],83%
same,Population Pyknosed Nuclei (%),[1],36%
same,Population Tubulin-Different-Phenotype (%),[1],42%
same,Total Cell Count,[1],96
same,Population Apoptotic (%),[2],66%
same,Population Fragmented Nuclei (%),[2],8%
same,Population Healthy Nuclei (%),[2],85%
same,Population Hoechst High Intensity Objects (%),[2],7%
same,Population Membrane Permeable-Phenotype (%),[2],2%
same,Population Mitochondria Different-Phenotype (%),[2],7%
same,Population Mitotic Cells (%),[2],33%
same,Population Normal (%),[2],92%
same,Population Pyknosed Nuclei (%),[2],6%
same,Population Tubulin-Different-Phenotype (%),[2],19%
same,Total Cell Count,[2],73
same,Population Apoptotic (%),[3],60%
same,Population Fragmented Nuclei (%),[3],20%
same,Population Healthy Nuclei (%),[3],40%
same,Population Hoechst High Intensity Objects (%),[3],25%
same,Population Membrane Permeable-Phenotype (%),[3],30%
same,Population Mitochondria Different-Phenotype (%),[3],23%
same,Population Mitotic Cells (%),[3],39%
same,Population Normal (%),[3],75%
same,Population Pyknosed Nuclei (%),[3],39%
same,Population Tubulin-Different-Phenotype (%),[3],50%
same,Total Cell Count,[3],140
same,Population Fragmented Nuclei (%),[4],11%
same,Population Healthy Nuclei (%),[4],84%
same,Population Hoechst High Intensity Objects (%),[4],4%
same,Population Membrane Permeable-Phenotype (%),[4],3%
same,Population Mitochondria Different-Phenotype (%),[4],8%
same,Population Mitotic Cells (%),[4],40%
same,Population Normal (%),[4],95%
same,Population Pyknosed Nuclei (%),[4],5%
same,Population Tubulin-Different-Phenotype (%),[4],17%
same,Total Cell Count,[4],52
same,Population Apoptotic (%),[5],66%
same,Population Fragmented Nuclei (%),[5],25%
same,Population Healthy Nuclei (%),[5],45%
same,Population Hoechst High Intensity Objects (%),[5],15%
same,Population Membrane Permeable-Phenotype (%),[5],51%
same,Population Mitochondria Different-Phenotype (%),[5],7%
same,Population Mitotic Cells (%),[5],33%
same,Population Normal (%),[5],84%
same,Population Pyknosed Nuclei (%),[5],29%
same,Population Tubulin-Different-Phenotype (%),[5],43%
same,Total Cell Count,[5],108
same,Population Apoptotic (%),[6],0%
same,Population Fragmented Nuclei (%),[6],3%
same,Population Healthy Nuclei (%),[6],91%
same,Population Hoechst High Intensity Objects (%),[6],4%
same,Population Membrane Permeable-Phenotype (%),[6],3%
same,Population Mitochondria Different-Phenotype (%),[6],9%
same,Population Mitotic Cells (%),[6],100%
same,Population Normal (%),[6],95%
same,Population Pyknosed Nuclei (%),[6],5%
same,Population Tubulin-Different-Phenotype (%),[6],12%
same,Total Cell Count,[6],70
same,Population Apoptotic (%),[7],57%
same,Population Fragmented Nuclei (%),[7],21%
same,Population Healthy Nuclei (%),[7],47%
same,Population Hoechst High Intensity Objects (%),[7],15%
same,Population Membrane Permeable-Phenotype (%),[7],24%
same,Population Mitochondria Different-Phenotype (%),[7],9%
same,Population Mitotic Cells (%),[7],42%
same,Population Normal (%),[7],84%
same,Population Pyknosed Nuclei (%),[7],31%
same,Population Tubulin-Different-Phenotype (%),[7],65%
same,Total Cell Count,[7],151
same,Population Apoptotic (%),[8],48%
same,Population Fragmented Nuclei (%),[8],11%
same,Population Healthy Nuclei (%),[8],63%
same,Population Hoechst High Intensity Objects (%),[8],2%
same,Population Membrane Permeable-Phenotype (%),[8],8%
same,Population Mitochondria Different-Phenotype (%),[8],12%
same,Population Mitotic Cells (%),[8],51%
same,Population Normal (%),[8],97%
same,Population Pyknosed Nuclei (%),[8],24%
same,Population Tubulin-Different-Phenotype (%),[8],18%
same,Total Cell Count,[8],62
same,Population Apoptotic (%),[9],42%
same,Population Fragmented Nuclei (%),[9],40%
same,Population Healthy Nuclei (%),[9],46%
same,Population Hoechst High Intensity Objects (%),[9],10%
same,Population Membrane Permeable-Phenotype (%),[9],34%
same,Population Mitochondria Different-Phenotype (%),[9],2%
same,Population Mitotic Cells (%),[9],57%
same,Population Normal (%),[9],89%
same,Population Pyknosed Nuclei (%),[9],13%
same,Population Tubulin-Different-Phenotype (%),[9],20%
same,Total Cell Count,[9],119
same,Population Apoptotic (%),[10],33%
same,Population Fragmented Nuclei (%),[10],30%
same,Population Healthy Nuclei (%),[10],66%
same,Population Hoechst High Intensity Objects (%),[10],7%
same,Population Membrane Permeable-Phenotype (%),[10],12%
same,Population Mitochondria Different-Phenotype (%),[10],1%
same,Population Mitotic Cells (%),[10],66%
same,Population Normal (%),[10],92%
same,Population Pyknosed Nuclei (%),[10],3%
same,Population Tubulin-Different-Phenotype (%),[10],32%
same,Total Cell Count,[10],101
same,Population Apoptotic (%),[11],52%
same,Population Fragmented Nuclei (%),[11],30%
same,Population Healthy Nuclei (%),[11],51%
same,Population Hoechst High Intensity Objects (%),[11],17%
same,Population Membrane Permeable-Phenotype (%),[11],27%
same,Population Mitochondria Different-Phenotype (%),[11],6%
same,Population Mitotic Cells (%),[11],47%
same,Population Normal (%),[11],82%
same,Population Pyknosed Nuclei (%),[11],17%
same,Population Tubulin-Different-Phenotype (%),[11],45%
same,Total Cell Count,[11],145
same,Population Apoptotic (%),[12],75%
same,Population Fragmented Nuclei (%),[12],26%
same,Population Healthy Nuclei (%),[12],69%
same,Population Hoechst High Intensity Objects (%),[12],9%
same,Population Membrane Permeable-Phenotype (%),[12],16%
same,Population Mitochondria Different-Phenotype (%),[12],8%
same,Population Mitotic Cells (%),[12],25%
same,Population Normal (%),[12],90%
same,Population Pyknosed Nuclei (%),[12],4%
same,Population Tubulin-Different-Phenotype (%),[12],35%
same,Total Cell Count,[12],107
